Here are results for 13 compounds from paper PMC5673027 (International Journal of Oncology, 2017).

As a reminder, the inhibition is the relative decrease from the control value, in per cent. Usually IC50 stands for the concentration that gives 50% inhibition. For orientation: half-life means how long it takes for the measured level to halve.

Entries after “also recorded” stand apart in the source; their conditions may differ.

In data set [1] the target is T1, CDK2/cyclin A2 (Homo sapiens, UniProt P24941). Kind of data set: In vitro CDK2 kinase assay. In kind it is biochemical. To be noted: for effect on CDK2 enzyme activity (in words): 0.5 mM (Fig. 7), pre-incubated 10 min, H1 histones. The procedure, abridged:
(§1)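 Kinases were purified CDK2/cyclin A2, CDK4/cyclin D1 and CDK6/cyclin D1, each pre-incubated with test compound for 10 min at room temperature, mostly at 0.5 mM, with some dose series. Reaction used 15 µM ATP, 2 µCi [γ-32P]ATP and 5 µg protein substrate (H1 histone for CDK2) at 30°C for 20 min, stopped with 20 mM EDTA. Read by SDS-PAGE autoradiography, bands expressed as percent of control.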

For data set [2], the target named is CDK4/cyclin D1 (Homo sapiens, UniProt P11802). Put plainly: In vitro CDK4 kinase assay. Format: biochemical. To be noted: for effect on CDK4 enzyme activity (in words): 0.5 mM (Fig. 7E, F), Rb substrate. The procedure, abridged: as §1
Data set [3] deals with CDK6/cyclin D1 (Homo sapiens, UniProt Q00534). Kind of data set: In vitro CDK6 kinase assay. The settings on record: for effect on CDK6 enzyme activity (in words): 0.5 mM (Fig. 7G, H), Rb substrate; for inhibition at 500 µM: read-out: inhibition of CDK6 activity. Format: biochemical. Summed up: as §1
Data set [4] deals with CDK1/cyclin B1 (Homo sapiens, UniProt P06493). Kind of data set: In vitro CDK1 kinase assay. In kind it is biochemical. The settings on record: for inhibition of CDK1 enzyme activity: quantification of band intensities, Fig. 1C/D, H1 histones; for effect on CDK1 enzyme activity (in words): in vitro kinase assay, H1 histone phosphorylation. The procedure, abridged: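 Purified CDK1/cyclin B1 complex in kit reaction buffer, pre-incubated with test compound at various concentrations for 10 min at room temperature. Phosphorylation run with 15 µM ATP, 2 µCi [γ-32P]ATP and 5 µg H1 histone at 30°C for 20 min, then stopped with 20 mM EDTA (final). Products resolved by 10% SDS-PAGE and autoradiographed; bands quantified as percent of control. Done 3–6 independent times.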

Data set [5] can be described thus: MTT cytotoxicity assay. Format: cell-based, human. To be noted: human, HCT-116 colorectal carcinoma cells. Summed up: (§2)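 HCT-116 cells kept in McCoy's 5A with 10% FBS, seeded overnight at 20,000 cells/well, then exposed to test compounds at various concentrations for 72 h. Viability read by MTT. IC50 taken from the concentration series. Experiments repeated 3–6 times independently.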
(In general: Tetrazolium dyes change colour on reduction, which living cells bring about.)

In data set [6] the test system is HCT-116 cells. Put plainly: MTT cytotoxicity assay. In kind it is cell-based, human. The settings on record: Homo sapiens, HCT-116, 72 h, read-out: MTT assay HCT-116 72 h (IC50). The procedure, abridged:
as §2

For data set [7] the following is noted: cited from earlier work.
For data set [8], the target named is T1, CDK2/cyclin A2. The settings on record: in vitro kinase assays; cited from earlier work.
Data set [9] has as its target cellular CDK1 in HCT-116 cells (Homo sapiens, UniProt P06493). Kind of data set: Acetylation of cellular CDK1 in HCT-116 cells. Format: cell-based. The settings on record: 0.25–2.5 mM, 12 h.
Where [10] appears, read: CDK1 IC50, Table III, purified CDK1 enzyme.
Setting [11] is: CDK1 IC50, text, dose-dependent inhibition, Fig. 1E-H.

CDK6/cyclin D1, sequence (Q00534 whole entry): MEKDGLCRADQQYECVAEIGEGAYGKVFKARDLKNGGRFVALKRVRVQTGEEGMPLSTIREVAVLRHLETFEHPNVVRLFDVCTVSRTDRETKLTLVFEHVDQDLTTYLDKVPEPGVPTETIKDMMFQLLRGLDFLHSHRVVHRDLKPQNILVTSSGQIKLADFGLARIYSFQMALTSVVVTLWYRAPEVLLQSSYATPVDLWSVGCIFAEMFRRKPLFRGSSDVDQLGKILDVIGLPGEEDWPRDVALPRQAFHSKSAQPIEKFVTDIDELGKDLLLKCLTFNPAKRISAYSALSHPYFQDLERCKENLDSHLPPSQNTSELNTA
CDK6/cyclin D1, sequence (P24385 whole entry partner): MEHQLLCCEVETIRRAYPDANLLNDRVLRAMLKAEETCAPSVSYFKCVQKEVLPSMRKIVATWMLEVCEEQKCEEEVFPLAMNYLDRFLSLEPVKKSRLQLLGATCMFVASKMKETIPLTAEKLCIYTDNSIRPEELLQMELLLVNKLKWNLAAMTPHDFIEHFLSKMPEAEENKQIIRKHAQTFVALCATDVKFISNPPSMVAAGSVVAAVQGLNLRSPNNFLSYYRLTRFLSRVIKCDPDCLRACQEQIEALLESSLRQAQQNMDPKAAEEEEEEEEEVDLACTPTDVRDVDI
CDK4/cyclin D1, sequence (P11802 whole entry): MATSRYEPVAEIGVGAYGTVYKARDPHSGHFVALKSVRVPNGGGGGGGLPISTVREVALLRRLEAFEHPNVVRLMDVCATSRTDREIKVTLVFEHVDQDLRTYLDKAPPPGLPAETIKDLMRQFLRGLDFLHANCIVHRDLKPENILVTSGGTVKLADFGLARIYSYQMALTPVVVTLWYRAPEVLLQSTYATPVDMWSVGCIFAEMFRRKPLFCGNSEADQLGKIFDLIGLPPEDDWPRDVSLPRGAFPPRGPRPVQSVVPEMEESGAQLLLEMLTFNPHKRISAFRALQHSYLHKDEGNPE
CDK4/cyclin D1, sequence (P24385 whole entry partner): as the sequence (P24385 whole entry partner) above
CDK1/cyclin B1, sequence (P14635 whole entry): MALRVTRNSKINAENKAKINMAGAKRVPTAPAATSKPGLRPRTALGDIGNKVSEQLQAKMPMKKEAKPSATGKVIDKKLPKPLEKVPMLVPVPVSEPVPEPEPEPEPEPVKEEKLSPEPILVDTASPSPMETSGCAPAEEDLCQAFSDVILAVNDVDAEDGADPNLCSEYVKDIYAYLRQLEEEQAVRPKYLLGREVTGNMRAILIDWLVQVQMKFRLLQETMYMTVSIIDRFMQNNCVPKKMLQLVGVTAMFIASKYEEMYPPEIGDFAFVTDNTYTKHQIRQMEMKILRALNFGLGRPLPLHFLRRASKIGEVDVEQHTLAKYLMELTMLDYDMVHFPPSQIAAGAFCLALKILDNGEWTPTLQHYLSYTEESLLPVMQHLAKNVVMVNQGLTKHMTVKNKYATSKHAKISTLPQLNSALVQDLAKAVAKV
CDK1/cyclin B1, sequence (P06493 whole entry): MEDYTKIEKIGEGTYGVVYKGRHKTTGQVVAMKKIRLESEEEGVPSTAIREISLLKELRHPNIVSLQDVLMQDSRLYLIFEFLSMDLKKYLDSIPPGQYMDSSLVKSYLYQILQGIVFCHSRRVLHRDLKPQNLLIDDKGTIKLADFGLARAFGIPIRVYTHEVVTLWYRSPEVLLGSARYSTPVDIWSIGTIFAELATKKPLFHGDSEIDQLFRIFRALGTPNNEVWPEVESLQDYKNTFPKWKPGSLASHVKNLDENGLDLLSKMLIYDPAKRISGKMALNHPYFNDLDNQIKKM
cellular CDK1 in HCT-116 cells, sequence (P06493 whole entry): as above

As for `O=C(O)c1cccc(O)c1O` [2,3-DHBA, 2,3-dihydroxy-benzoic acid], in [1], the “effect on CDK2 enzyme activity (in words)” value is on record as “did not inhibit; also recorded: either no or marginal effect”. The “effect on CDK4 enzyme activity (in words)” value in data set [2] is on record as “failed to inhibit; also recorded: either no or marginal effect”. In addition, in data set [3], the “effect on CDK6 enzyme activity (in words)” value is reported as “inhibited”. In [3], the inhibition at 500 µM was 28%. For the same compound, the figures for the IC50 in data set [4] (setting [10]), in data set [4] (setting [11]) and in data set [6] were 386 µM, 386 µM and 1780 µM, respectively. Also, in data set [4], the “inhibition of CDK1 enzyme activity” value came out at 55%. The IC50 at 72 h in data set [5] was around 1800 µM.
Regarding `O=C(O)c1c(O)cc(O)cc1O` [2,4,6-THBA, 2,4,6-trihydroxybenzoic acid], the IC50 in data set [1] is around 300 µM; in [4] (setting [10]), 226 µM; in data set [6], 785 µM. Besides, the “effect on CDK2 enzyme activity (in words)” value in data set [1] was “dose-dependent inhibition; also recorded: inhibited”. Moreover, the “effect on CDK4 enzyme activity (in words)” value in data set [2] is recorded as “inhibited”. The inhibition at 500 µM in [2] (read-out: inhibition of CDK4 activity) is 45%; in data set [3], 40%. Also, the “effect on CDK6 enzyme activity (in words)” value in data set [3] was “inhibited”. In addition, the “effect on CDK1 enzyme activity (in words)” value in data set [4] is “inhibited”. Half-maximal inhibition in data set [5] (IC50 at 72 h) required 800 µM.
Turning to `O=C(O)c1ccc(O)cc1O` [2,4-DHBA, 2,4-dihydroxybenzoic acid], the “inhibition of CDK1 enzyme activity” value in [4] turned out to be 25%.
On to `O=C(O)c1cc(O)ccc1O` [2,5-DHBA, 2,5-dihydroxybenzoic acid], for which the “inhibition of CDK1 enzyme activity” value in data set [4] worked out at 22%.
Turning to `O=C(O)c1c(O)cccc1O` [2,6-DHBA, 2,6-dihydroxybenzoic acid], the “effect on CDK2 enzyme activity (in words)” value in data set [1] is on record as “did not inhibit; also recorded: either no or marginal effect”. Moreover, the “effect on CDK4 enzyme activity (in words)” value in data set [2] was “failed to inhibit; also recorded: either no or marginal effect”. For the same compound, the “effect on CDK6 enzyme activity (in words)” value in data set [3] was “inhibited”. In addition, in data set [3], the inhibition at 500 µM is 37%. Moreover, the IC50 in [4] (setting [10]) was 365 µM; in [4] (setting [11]) it was 365 µM; in data set [6], 1950 µM. Moreover, the “inhibition of CDK1 enzyme activity” value in data set [4] turned out to be 65%. In data set [5], this compound returned an IC50 at 72 h of 1900 µM.
For the compound `O=C(O)c1cc(O)c(O)c(O)c1` [3,4,5-THBA, gallic acid], the “effect on CDK1 enzyme activity (in words)” value in data set [4] is “did not show any inhibitory effect; also recorded: failed to inhibit”.
For the compound `O=C(O)c1ccc(O)c(O)c1` [3,4-DHBA], in data set [4], the “effect on CDK1 enzyme activity (in words)” value is reported as “did not show any inhibition; also recorded: failed to inhibit”.
On the same count and under the same terms, with `O=C(O)c1cc(O)cc(O)c1` [3,5-DHBA] the entry was “failed to inhibit”.
In the case of `Nc1ccc(O)c(C(=O)O)c1` [5-aminosalicylic acid, reference compound], the results for the “effect on CDK1 enzyme activity (in words)” value in data set [4] and in [4] (listed as 5-amino-salicylic acid) were “did not show any inhibition” and “failed to inhibit”, respectively.
As to `CC(=O)Oc1ccccc1C(=O)O` [Aspirin], in [7], the oral bioavailability is 40–50%. The “effect on CDK2 enzyme activity (in words), previous study” value in data set [8] is reported as “failed to inhibit”. Also, the “effect on CDK2 enzyme activity (in words)” value in data set [1] is reported as “did not inhibit”. In [2], the “effect on CDK4 enzyme activity (in words)” value is reported as “failed to inhibit”. Moreover, the “effect on CDK6 enzyme activity (in words)” value in [3] is recorded as “did not affect”. Moreover, the “acetylation of cellular CDK1 (in words)” value in [9] is on record as “acetylated in aspirin treated samples in a dose-dependent fashion”. The “effect on CDK1 enzyme activity (in words)” value in data set [4] is listed as “do not inhibit; also recorded: failed to inhibit”.
For the compound `O=C(O)c1ccccc1O` [Salicylic acid, reference compound], in [7] (depending upon the dose), the half-life is reported as 4 to 6 h. For the same compound, the “conjugation with glycine to salicyluric acid” value in data set [7] (liver) is reported as 20–65%. In addition, the “effect on CDK2 enzyme activity (in words), previous study” value in data set [8] is given as “failed to inhibit”. In addition, the “effect on CDK2 enzyme activity (in words)” value in data set [1] was “did not inhibit”. The “effect on CDK4 enzyme activity (in words)” value in data set [2] is “failed to inhibit”. Also, the “effect on CDK6 enzyme activity (in words)” value in data set [3] was “did not affect”. Also, the “effect on CDK1 enzyme activity (in words)” value in [4] is “do not inhibit; also recorded: failed to inhibit”.
Take `O=C(O)c1ccccc1` [benzoic acid, reference compound]: in data set [4], the “effect on CDK1 enzyme activity (in words)” value was “did not show any inhibition; also recorded: failed to inhibit”.
In the case of `CN1CC[C@H](c2c(O)cc(O)c3c(=O)cc(-c4ccccc4Cl)oc23)[C@H](O)C1` [flavopiridol, reference compound], the “effect on CDK1 enzyme activity (in words)” value in data set [4] is recorded as “dose-dependently inhibited”.
